In brackets after ≈: the same amount, converted by molar mass.
Columns and labels:
Clostridioides difficile = assay: Antibacterial activity against Clostridium difficile ATCC BAA1870 assessed as inhibition of bacterial growth; assay type: functional
Escherichia coli = assay: Antibacterial activity against wild type Escherichia coli BW25113 assessed as inhibition of bacterial growth; assay type: functional
Candida albicans [1] = assay: Antifungal activity against Candida albicans ATCC 10231 assessed as inhibition of fungal growth incubated for 24 hrs by broth microdilution method; assay type: functional
Summary of the method: (§1)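 Broth microdilution per CLSI guidelines against clinical isolates, incubated at 35 °C for 24 h (Candida, Aspergillus) or 48 h (Cryptococcus). MIC was the lowest concentration giving 50% growth inhibition.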

Candida albicans [2] = assay: Antifungal activity against Candida albicans NR 29448 assessed as inhibition of fungal growth incubated for 24 hrs by broth microdilution method; assay type: functional
Summary of the method: (§2)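 Clinical isolate; CLSI broth microdilution over a range of concentrations (media listed: RPMI 1640, MOPS, YPD). MIC taken as lowest concentration giving 50% growth inhibition after 24 h at 35 °C.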

[Candida] auris [3] = Antifungal activity against Candida auris 382 assessed as inhibition of fungal growth incubated for 24 hrs by broth microdilution method; assay type: functional; conditions: Candidozyma auris; summary of the method: as §2
[Candida] auris [4] = Antifungal activity against Candida auris 383 assessed as inhibition of fungal growth incubated for 24 hrs by broth microdilution method; assay type: functional; conditions: Candidozyma auris; summary of the method: as §2
Nakaseomyces glabratus [5] = assay: Antifungal activity against Candida glabrata ATCC 66032 assessed as inhibition of fungal growth incubated for 24 hrs by broth microdilution method; assay type: functional; summary of the method: as §2
Nakaseomyces glabratus [6] = assay: Antifungal activity against Candida glabrata ATCC MYA2950 assessed as inhibition of fungal growth incubated for 24 hrs by broth microdilution method; assay type: functional; summary of the method: as §2
Pichia kudriavzevii = assay: Antifungal activity against Candida krusei CAB 396420 assessed as inhibition of fungal growth incubated for 24 hrs by broth microdilution method; assay type: functional; summary of the method: as §1
Aspergillus fumigatus = assay: Antifungal activity against Aspergillus fumigatus NR 35303 assessed as inhibition of fungal growth incubated for 24 hrs by broth microdilution method; assay type: functional; summary of the method: as §1
Cryptococcus neoformans [7] = assay: Antifungal activity against Cryptococcus neoformans NR 41300 assessed as inhibition of fungal growth incubated for 48 hrs by broth microdilution method; assay type: functional
Summary of the method: (§3)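 Clinical isolate; CLSI broth microdilution over a range of concentrations (media listed: RPMI 1640, MOPS, YPD). MIC read as lowest concentration inhibiting growth by 50% after 48 h incubation at 35 °C.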

Cryptococcus neoformans [8] = assay: Antifungal activity against Cryptococcus neoformans NR 48767 assessed as inhibition of fungal growth incubated for 48 hrs by broth microdilution method; assay type: functional; summary of the method: as §3
[9] = Antifungal activity against Cryptococcus gattii NR 43210 assessed as inhibition of fungal growth incubated for 48 hrs by broth microdilution method; assay type: functional, Cryptococcus gattii VGI; summary of the method: as §1
[10] = Antifungal activity against Cryptococcus gattii NR 43213 assessed as inhibition of fungal growth incubated for 48 hrs by broth microdilution method; assay type: functional, Cryptococcus gattii VGI; summary of the method: as §1
[11] = Antifungal activity against Cryptococcus gattii NR 43216 assessed as inhibition of fungal growth incubated for 48 hrs by broth microdilution method; assay type: functional, Cryptococcus gattii VGI; summary of the method: as §1
Caco-2 = assay: Cytotoxicity against human Caco-2 cells assessed as inhibition of cell viability at 128 ug/ml incubated for 2 hrs by MTS assay; assay type: toxicity, cell-based; conditions: caco-2, 2 h, dose 128 µg/ml
Summary of the method: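 Caco-2 cells were grown in DMEM with 10% FBS, 1× nonessential amino acids and penicillin–streptomycin, then treated with 32, 64 and 128 μg mL−1 for 2 h at 37 °C, 5% CO2, in triplicate. MTS was added for 3 h and OD490 read. Viability was expressed as % of DMSO control (mean ± SD).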

Vero = assay: Cytotoxicity against African green monkey Vero cells assessed as inhibition of cell viability at 128 ug/ml incubated for 2 hrs by MTS assay; assay type: toxicity, cell-based; conditions: chlorocebus sabaeus, dose 128 µg/ml
Summary of the method: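 Vero cells were grown in MEM with 10% FBS, 1 mM sodium pyruvate and penicillin–streptomycin, then exposed to compounds for 2 h at 37 °C, 5% CO2, in triplicate. MTS was added for 3 h and OD490 read. Viability was expressed as % of DMSO-matched controls (mean ± SD).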

[12] = Selectivity ratio of CC50 for cytotoxicity against human Caco-2 cells to MIC for antifungal activity against Cryptococcus neoformans NR 48770; assay type: toxicity, cell-based
[13] = Selectivity ratio of CC50 for cytotoxicity against human Caco-2 cells to MIC for antifungal activity against Cryptococcus neoformans NR 41299; assay type: toxicity, cell-based
[14] = Selectivity ratio of CC50 for cytotoxicity against human Caco-2 cells to MIC for antifungal activity against Cryptococcus gattii NR 43210; assay type: toxicity, cell-based
[15] = Selectivity ratio of CC50 for cytotoxicity against human Caco-2 cells to MIC for antifungal activity against Cryptococcus gattii NR 43209; assay type: toxicity, cell-based
[16] = Selectivity ratio of CC50 for cytotoxicity against human Caco-2 cells to MIC for antifungal activity against Cryptococcus gattii NR 43213; assay type: toxicity, cell-based
[17] = Selectivity ratio of CC50 for cytotoxicity against African green monkey Vero cells to MIC for antifungal activity against Cryptococcus neoformans NR 41298; assay type: toxicity, cell-based
[18] = Selectivity ratio of CC50 for cytotoxicity against African green monkey Vero cells to MIC for antifungal activity against Cryptococcus neoformans NR 48770; assay type: toxicity, cell-based
[19] = Selectivity ratio of CC50 for cytotoxicity against African green monkey Vero cells to MIC for antifungal activity against Cryptococcus neoformans NR 41299; assay type: toxicity, cell-based
[20] = Selectivity ratio of CC50 for cytotoxicity against African green monkey Vero cells to MIC for antifungal activity against Cryptococcus neoformans NR 48771; assay type: toxicity, cell-based
[21] = Selectivity ratio of CC50 for cytotoxicity against African green monkey Vero cells to MIC for antifungal activity against Cryptococcus gattii NR 43214; assay type: toxicity, cell-based
[22] = Antibacterial activity against Lactobacillus casei HM334 assessed as inhibition of bacterial growth; assay type: toxicity; conditions: lacticaseibacillus casei
[23] = Antibacterial activity against Lactobacillus crispatus HM370 assessed as inhibition of bacterial growth; assay type: toxicity
[24] = Half life in Sprague-Dawley rat at 25 mg/kg, po administered as single dose by LC/MS/MS analysis; assay type: ADME, organism-based; conditions: in vivo
Summary of the method: (§4)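 Male naïve Sprague–Dawley rats (n=3) received a single 25 mg kg−1 oral gavage dose in 5% ethanol/45% PEG 400/50% water. EDTA-K2 blood was sampled over 24 h post-dose. Plasma levels were measured by LC/MS/MS after acetonitrile protein precipitation, and parameters came from two-compartment analysis.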

[25] = Volume of distribution in Sprague-Dawley rat at 25 mg/kg, po administered as single dose by LC/MS/MS analysis; assay type: ADME, organism-based; conditions: in vivo
Summary of the method: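 Male naïve Sprague–Dawley rats (n = 3) received a single 25 mg kg−1 dose by oral gavage in 5% ethanol/45% PEG 400/50% water. EDTA-K2 blood was sampled over 24 h. Plasma levels were measured by LC/MS/MS after acetonitrile protein precipitation, and parameters came from two-compartment analysis.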

[26] = Cmax in Sprague-Dawley rat at 25 mg/kg, po administered as single dose by LC/MS/MS analysis; assay type: ADME, organism-based; set-up: dose 25 mg/kg, route po; conditions: in vivo; summary of the method: as §4
[27] = Plasma concentration in Sprague-Dawley rat at 25 mg/kg, po administered as single dose and measured within few minutes by LC/MS/MS analysis; assay type: ADME, organism-based; conditions: in vivo; summary of the method: as §4
[28] = Plasma concentration in Sprague-Dawley rat at 25 mg/kg, po administered as single dose and measured for 18 hrs by LC/MS/MS analysis; assay type: ADME, organism-based; summary of the method: as §4

SMILES | MIC (Clostridioides difficile) [µg/mL] | MIC (Escherichia coli) [µg/mL] | MIC (Candida albicans [1]) [µg/mL] | MIC (Candida albicans [2]) [µg/mL] | MIC ([Candida] auris [3]) [µg/mL] | MIC ([Candida] auris [4]) [µg/mL] | MIC (Nakaseomyces glabratus [5]) [µg/mL] | MIC (Nakaseomyces glabratus [6]) [µg/mL] | MIC (Pichia kudriavzevii) [µg/mL] | MIC (Aspergillus fumigatus) [µg/mL] | MIC (Cryptococcus neoformans [7]) [µg/mL] | MIC (Cryptococcus neoformans [8]) [µg/mL] | MIC [9] [µg/mL] | MIC [10] [µg/mL] | MIC [11] [µg/mL] | Activity (Caco-2) | Activity (Vero) | selectivity ratio [12] | selectivity ratio [13] | selectivity ratio [14] | also measured
Cc1nc(-c2ccc3ccccc3c2)sc1-c1nnc(N[C@@H]2CCCC[C@@H]2N)o1 (relative stereo) | 64 (≈ 158 µM) | > 64 | 4 (≈ 9.86 µM) | 4 (≈ 9.86 µM) | 2 (≈ 4.93 µM) | 1 (≈ 2.47 µM) | 1 (≈ 2.47 µM) | 0.5 (≈ 1.23 µM) | 1 (≈ 2.47 µM) | 8 (≈ 19.7 µM) | 1 (≈ 2.47 µM) | 2 (≈ 4.93 µM) | 1 (≈ 2.47 µM) | 2 (≈ 4.93 µM) | 2 (≈ 4.93 µM) | Non-Toxic | Non-Toxic | 64 | 64 | 64 | selectivity ratio [15]: 64; selectivity ratio [16]: 64; selectivity ratio [17]: 64; selectivity ratio [18]: 64; selectivity ratio [19]: 64; selectivity ratio [20]: 64; selectivity ratio [21]: 64; MIC [22]: 128 µg/mL (≈ 316 µM); MIC [23]: > 128 µg/mL
Cc1nc(-c2ccc3ccccc3c2)sc1-c1nnc(N[C@@H]2CCCC[C@H]2N)o1 (relative stereo) | 32 (≈ 78.9 µM) | > 64 | 4 (≈ 9.86 µM) | 4 (≈ 9.86 µM) | 2 (≈ 4.93 µM) | 1 (≈ 2.47 µM) | 1 (≈ 2.47 µM) | 1 (≈ 2.47 µM) | 1 (≈ 2.47 µM) | 4 (≈ 9.86 µM) | 1 (≈ 2.47 µM) | 2 (≈ 4.93 µM) | 1 (≈ 2.47 µM) | 2 (≈ 4.93 µM) | 2 (≈ 4.93 µM) | Non-Toxic | Non-Toxic | 64 | 64 | 64 | selectivity ratio [15]: 64; selectivity ratio [16]: 64; selectivity ratio [17]: 64; selectivity ratio [18]: 64; selectivity ratio [19]: 64; selectivity ratio [20]: 64; selectivity ratio [21]: 64; MIC [22]: > 128 µg/mL; MIC [23]: > 128 µg/mL; half-life [24]: 3.6 h; Vd [25]: 1.64 L; Cmax [26]: 9400 ng/mL; Cp [27]: 1000 ng/mL; concentration at 18 h [28]: 1000 ng/mL
